IDH1 mut inh = inhibitors of IDH1 R132H reductase, primary screen, biochemical, plate reader, single point | 70,000 compounds, 0.18% hits | diaphorase/resazurin fluorescence, 60 min | inhibition, % at 10 µM | AID 624101, 2012; in the data active means inhibition above about 34%
Target sequence (O75874 whole entry R132H): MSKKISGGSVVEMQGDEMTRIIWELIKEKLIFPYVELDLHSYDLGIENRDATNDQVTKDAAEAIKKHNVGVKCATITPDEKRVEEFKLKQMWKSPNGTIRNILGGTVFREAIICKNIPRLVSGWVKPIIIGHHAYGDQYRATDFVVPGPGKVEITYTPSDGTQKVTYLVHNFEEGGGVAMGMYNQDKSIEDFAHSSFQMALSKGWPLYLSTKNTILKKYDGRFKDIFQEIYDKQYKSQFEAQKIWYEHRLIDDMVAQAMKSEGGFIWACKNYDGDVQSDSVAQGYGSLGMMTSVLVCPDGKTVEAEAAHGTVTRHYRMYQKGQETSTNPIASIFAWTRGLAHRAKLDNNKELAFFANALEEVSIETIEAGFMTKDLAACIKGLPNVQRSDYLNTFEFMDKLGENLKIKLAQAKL
KDM4C inh = inhibitors of GASC-1 (KDM4C) histone demethylase, primary screen, biochemical, single concentration HTS | Lysine-specific demethylase 4C (Homo sapiens), Q9H3R0 | GST-KDM4C 2-372, H3K9me3 peptide, LANCE TR-FRET | inhibition, % at 12.5 µM | 96,000 compounds, 0.15% hits;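 active means mean replicate inhibition above about 25%, with at least 55% of replicates also reaching it, limit read from the data, passing the limit was not always enough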
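material = GST-tagged GASC-1 (JMJD2C) catalytic fragment, aa 2-372 | amount = enzyme final amount 10 nM | medium = HEPES buffer, pH 7.5, plus ascorbate | also added = H3K9me3 peptide substrate, Fe(II), 2-oxoglutarate | dosing = single dose | times = 30 min demethylation and 1 h detection at room temperature | detection = LANCE TR-FRET | read-out basis = Fall in 671/618 emission ratio as inhibition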
Pf Dd2 inh = P. falciparum Dd2 growth inhibitors, primary screen, SYBR Green fluorescence, single dose replicates; 72 h; hits give low values; activity change, % at 10 µM; 94,000 compounds, 2.3% hits; AID 1159554, 2015; in the data active means activity change below about -80%
Hits are given with their value; n = inactive; x = not tested or not shown. This is one part of a sample in which hits are shown more often than they occur.

SMILES	IDH1 mut inh	KDM4C inh	Pf Dd2 inh
C[C@@H]1CN([C@H](C)CO)C(=O)c2cc(NC(=O)Nc3cccc4ccccc34)ccc2O[C@@H](C)CCCCO[C@@H]1CN(C)S(=O)(=O)c1ccccc1	x	x	-93.2
CO[C@@H]1CN(C)C(=O)c2ccc(NC(=O)c3ccc4c(c3)OCO4)cc2OC[C@@H](C)N(Cc2ccc3c(c2)OCO3)C[C@H]1C	n	n	-85
C[C@@H]1CN([C@H](C)CO)C(=O)c2cc(NC(=O)Nc3ccccc3)ccc2O[C@@H](C)CCCCO[C@H]1CN(C)S(=O)(=O)c1ccccc1	n	n	n
C[C@@H]1CN([C@@H](C)CO)S(=O)(=O)c2ccc(C3=CCCCC3)cc2O[C@H]1CN(C)C(=O)Cc1ccncc1	57.7	n	n
C[C@H](CO)N1C[C@H](C)[C@H](CN(C)Cc2ccc(Oc3ccccc3)cc2)Oc2ccc(NC(=O)Nc3ccc4c(c3)OCO4)cc2CC1=O	n	n	n
COc1ccc(CN2CC3(CN(Cc4ccccc4OC)C3)c3c([nH]c4cc(OC)ccc34)[C@H]2CO)cc1	x	n	n
COCC(=O)N1[C@H](C#N)[C@H](c2ccccc2-c2ccc(C)cc2)[C@H]1CO	x	n	n
C[C@@H]1CN([C@H](C)CO)S(=O)(=O)c2ccc(-c3ccncc3)cc2O[C@@H]1CN(C)Cc1ccc(Oc2ccccc2)cc1	n	n	-87
C[C@@H]1CCCCO[C@@H](CN(C)S(=O)(=O)c2ccc(Cl)cc2)[C@@H](C)CN([C@H](C)CO)C(=O)c2cc(NC(=O)Nc3ccc4c(c3)OCO4)ccc2O1	x	n	-88
CN(C)c1ccc2c(c1)[C@@H]1C[C@@H](CC(=O)N3CCOCC3)O[C@@H](CO)[C@@H]1O2	n	44	n
CCNC(=O)[C@@H]1[C@@H](CO)[C@@H]2Cn3c(ccc(-c4cccnc4)c3=O)[C@@H]2N1Cc1ccccc1	x	n	n
C[C@@H]1CN([C@H](C)CO)C(=O)c2cc(-c3cccc(F)c3)cnc2O[C@H]1CN(C)C(=O)C1CCCCC1	n	n	n
CO[C@@H](CN(C)S(=O)(=O)c1ccccc1)[C@@H](C)CN(C(=O)Nc1ccccc1F)[C@H](C)CO	n	n	n
CCC(=O)N(C)C[C@@H]1Oc2cc(-c3ccc(F)cc3)ccc2S(=O)(=O)N([C@H](C)CO)C[C@@H]1C	n	n	n
COCc1cn(CC[C@@H]2CC[C@@H](NC(=O)Nc3ccc(OC)cc3)[C@H](CO)O2)nn1	n	n	n
C[C@@H]1CN([C@@H](C)CO)C(=O)c2ccccc2-c2ccccc2CO[C@H]1CN(C)S(=O)(=O)c1ccccc1	x	n	n
COc1ccc(S(=O)(=O)N(C)C[C@@H]2OCCCC[C@@H](C)Oc3ccc(N(C)C)cc3C(=O)N([C@@H](C)CO)C[C@H]2C)cc1	x	n	n
COc1ccc2c3c([nH]c2c1)[C@H](CO)N(Cc1ccc(F)cc1)CC31CCN(C)CC1	x	n	n
C[C@@H]1CCCCO[C@H](CN(C)C)[C@@H](C)CN([C@H](C)CO)C(=O)c2cc(NC(=O)C3CCCCC3)ccc2O1	x	n	n
COCC(=O)Nc1ccc2c(c1)OC[C@@H](C)N(Cc1cccnc1)C[C@@H](C)[C@@H](OC)CN(C)C2=O	n	n	n
COc1ccc(-c2cnc3c(c2)C(=O)N([C@@H](C)CO)C[C@H](C)[C@@H](CN(C)C(=O)Cc2ccncc2)O3)cc1	41	n	n
COCCNC(=O)C[C@H]1C[C@@H]2c3cc(N(C)C)ccc3O[C@@H]2[C@H](CO)O1	n	n	n
CCC(C)[C@@H](CO[C@@H](Cc1ccccc1)C(=O)N[C@@H](CCS(C)(=O)=O)C(=O)OC(C)C)NC[C@@H](N)CS (stereo not given in full)	59.6	x	x
COc1ccc(NC(=O)Nc2ccc3c(c2)CC(=O)N([C@H](C)CO)C[C@H](C)[C@@H](CN(C)C(=O)Nc2ccccc2)O3)cc1	n	n	n
COc1ccc(C#Cc2ccc([C@H]3[C@H]4CN(C(=O)c5ccc(F)cc5)CC(=O)N4[C@H]3CO)cc2)cc1	x	n	-85
SMILES	IDH1 mut inh	KDM4C inh	Pf Dd2 inh
COc1ccc(NC(=O)C(C)Oc2ccc3c(C)c(CCC(C)C)c(=O)oc3c2)cc1 (stereo not given)	n	x	x
CCCN(C)C[C@H]1OCCCC[C@H](C)Oc2ccc(NS(=O)(=O)c3ccc(Cl)cc3)cc2C(=O)N([C@H](C)CO)C[C@H]1C	x	n	n
C[C@@H]1CN([C@H](C)CO)C(=O)Cc2cc(NC(=O)Nc3ccc(F)cc3)ccc2O[C@H]1CN(C)CC1CC1	n	n	n
COCC#Cc1ccc2c(c1)O[C@H](CN(C)Cc1cccnc1)[C@@H](C)CN([C@@H](C)CO)S2(=O)=O	n	n	n
C[C@@H]1CN([C@H](C)CO)S(=O)(=O)c2ccc(C3=CCCC3)cc2O[C@H]1CN(C)C	n	n	n
C[C@H]1CN([C@@H](C)CO)C(=O)Cc2cc(NC(=O)CCCCCC(=O)Nc3ccccc3N)ccc2O[C@H]1CN(C)Cc1ccc(-c2ccccc2)cc1	n	n	-82
C/C=C/c1ccc([C@H]2[C@@H](CO)N(C(=O)C3CCC3)C23CN(S(=O)(=O)CC)C3)cc1	x	n	n
Cc1ccccc1S(=O)(=O)NCC[C@H]1CC[C@H](NC(=O)C2CCCCC2)[C@H](CO)O1	88.3	82.5	n
COc1ccc2c3c([nH]c2c1)[C@H](CO)NCC31CCN(C(=O)C2CCOCC2)CC1	x	n	n
Cc1cccc(S(=O)(=O)N(C)C[C@@H]2OCc3ccccc3-c3c(n(C)c4ccccc34)C(=O)N([C@@H](C)CO)C[C@@H]2C)c1	n	n	-85.9
C[C@H](CO)N1C[C@H](C)[C@H](CN(C)S(=O)(=O)c2ccc(F)cc2)OCCCC[C@H](C)Oc2ccc(NC(=O)Nc3ccc(C(F)(F)F)cc3)cc2C1=O	x	n	n
CC(C)CC#Cc1ccc2c(c1)O[C@@H](CN(C)Cc1cccc(F)c1)[C@H](C)CN([C@@H](C)CO)S2(=O)=O	n	n	-84
COc1ccc(C#Cc2ccc3c(c2)O[C@H](CN(C)S(=O)(=O)c2ccccc2F)[C@@H](C)CN([C@H](C)CO)S3(=O)=O)cc1	n	n	-87
C[C@@H]1CN([C@@H](C)CO)C(=O)c2cc(NC(=O)Nc3ccc4c(c3)OCO4)ccc2O[C@@H](C)CCCCO[C@@H]1CN(C)S(=O)(=O)c1ccc(F)cc1	n	n	n
O=C(Cc1cccnc1)N1CC(=O)N2[C@H](C1)[C@@H](c1ccc(C3=CCCC3)cc1)[C@@H]2CO	x	n	n
O=C(CN1CCOCC1)N[C@@H]1CC[C@H](CCNC(=O)Nc2cc(F)ccc2F)O[C@H]1CO	n	31	n
C[C@@H]1CCCCO[C@@H](CN(C)S(=O)(=O)c2ccc(F)cc2)[C@H](C)CN([C@H](C)CO)C(=O)c2cc(NC(=O)Nc3cccc4ccccc34)ccc2O1	n	n	-82.0
COc1ccc(NC(=O)CN(C)S(=O)(=O)c2cc(Cl)ccc2Cl)cc1OC	n	x	x
C[C@H]1CN([C@@H](C)CO)S(=O)(=O)c2ccc(/C=C/c3ccccc3)cc2O[C@H]1CN(C)C(=O)c1ccc2c(c1)OCO2	n	n	n
C[C@@H]1CN([C@H](C)CO)C(=O)c2cc(NC(=O)Nc3ccc(F)cc3)ccc2O[C@@H](C)CCCCO[C@H]1CN(C)S(=O)(=O)c1ccccc1	x	n	n
C[C@@H]1CN([C@@H](C)CO)S(=O)(=O)c2ccc(C3=CCCCC3)cc2O[C@@H]1CN(C)Cc1cccnc1	38.4	n	n
Cc1ccc(CN(C)C[C@H]2OCc3cn(nn3)CCCC(=O)N([C@@H](C)CO)C[C@@H]2C)cc1	n	n	n
Cc1ccc(S(=O)(=O)N(C)C[C@@H]2Oc3c(NC(=O)c4nc5ccccc5s4)cccc3C(=O)N([C@@H](C)CO)C[C@@H]2C)cc1	x	n	n
